How the values were obtained:
[1] = target: T1, Squalene synthase (Rattus norvegicus, UniProt Q02769); assay: Inhibition of squalene synthase in rat hepatic cells; type: cell-based
T1 sequence (Q02769 whole entry): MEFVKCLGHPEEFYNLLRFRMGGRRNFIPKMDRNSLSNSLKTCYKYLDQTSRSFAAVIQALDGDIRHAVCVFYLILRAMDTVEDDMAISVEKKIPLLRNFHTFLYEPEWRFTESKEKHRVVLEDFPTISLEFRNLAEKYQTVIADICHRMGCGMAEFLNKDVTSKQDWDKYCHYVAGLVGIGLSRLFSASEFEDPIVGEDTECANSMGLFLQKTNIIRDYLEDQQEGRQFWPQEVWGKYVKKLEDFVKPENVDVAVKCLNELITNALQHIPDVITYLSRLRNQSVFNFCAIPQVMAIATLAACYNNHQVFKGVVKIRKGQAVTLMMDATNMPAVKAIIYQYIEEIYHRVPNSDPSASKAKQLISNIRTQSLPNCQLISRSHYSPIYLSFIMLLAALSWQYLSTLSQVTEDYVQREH

[2] = system: marmosets; assay: Lipid lowering effect in marmosets assessed as reduction in plasma total cholesterol level at 100 mg/kg, po administered once daily for 7 days; type: functional; details: Callitrichinae sp., in Callithrix jacchus, 168 h
In short: (§1)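 Common marmosets, n = 8 per group, matched for body weight and plasma lipids. They were dosed orally at 100 mg/kg in 0.5% methylcellulose (5 ml/kg) once daily for 7 days. Nonfasted blood was drawn before dosing and the morning after the last dose. HDL was precipitated, then its cholesterol assayed enzymatically; non-HDL = total minus HDL cholesterol. Change was expressed relative to pre-values.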

[3] = system: marmosets; assay: Lipid lowering effect in marmosets assessed as reduction in plasma HDL-cholesterol level at 100 mg/kg, po administered once daily for 7 days; type: functional; details: Callitrichinae sp., in Callithrix jacchus, 168 h; in short: as §1
[4] = system: marmosets; assay: Lipid lowering effect in marmosets assessed as reduction in plasma triglyceride level at 100 mg/kg, po administered once daily for 7 days; type: functional; details: Callitrichinae sp., in Callithrix jacchus, 168 h; in short: as §1
[5] = system: Hepatocyte; assay: Inhibition of cholesterol synthesis in rat hepatocytes assessed as formation of cholesterol using [14C]mevalonolactone as substrate after 1 hr by radioactivity assay; type: functional, cell-based
In short: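 Rat hepatocytes isolated by two-step portal-vein perfusion (EGTA buffer, then 0.05% collagenase). Cells were kept if viability was over 80% by trypan blue and seeded at 10^6 cells/well in DMEM with 10% LPDS. Next day they got 5% LPDS medium with inhibitor at 0–3000 nM for 1 h at 37 °C, then [14C]mevalonolactone for 1 h. Lysates were saponified, [14C]cholesterol corrected by [3H]cholesterol recovery and BCA protein, and % inhibition taken versus 0 nM wells. Triplicate wells; three experiments.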

[6] = system: marmosets; assay: Lipid lowering effect in marmosets assessed as reduction in plasma non HDL-cholesterol level at 100 mg/kg, po administered once daily for 7 days; type: functional; details: Callitrichinae sp., in Callithrix jacchus, 168 h; in short: as §1
[7] = system: Rattus norvegicus; assay: Inhibition of cholesterol synthesis in Wistar rat liver assessed as reduction of [14C]-cholesterol level at 3 mg/kg, po administered as single dose measured after 1 hr by liquid scintillation counting; type: functional
In short: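 Male Wistar rats, 6 weeks old, n = 4-6, dosed orally at 3 mg/kg in 0.5% methylcellulose, with equimolar NaOH or NaHCO3 added; vehicle-only controls. At 1 h, [14C]mevalonic acid (5 µCi/5 ml/kg) was given ip, and rats were killed 1 h later.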

IC50 [1] | SMILES | inhibition in vivo at 100 mg/kg [2] | inhibition in vivo at 100 mg/kg [3] | inhibition in vivo at 100 mg/kg [4] | IC50 [5] | inhibition in vivo at 100 mg/kg [6] | inhibition in vivo at 3 mg/kg [7]
> 600 nM | O=C(O)CC1OC(c2cccc3ccccc23)c2cc(Cl)ccc2-n2cccc21 (stereo not drawn) | – | – | – | – | – | –
52 nM | O=C(O)CC1OC(c2cccc(Cl)c2Cl)c2cc(Cl)ccc2-n2cccc21 (stereo not drawn) | – | – | – | – | – | –
440 nM | O=C(O)CC1OC(c2cccc3c2OCCO3)c2cc(Cl)ccc2-n2cccc21 (stereo not drawn) | – | – | – | – | – | –
> 600 nM | COc1cccc([C@@H]2O[C@@H](CC(=O)N3CCC(CC(=O)O)CC3)c3cccn3-c3ccc(Cl)cc32)c1OC | – | – | – | – | – | –
– | COc1cccc([C@H]2O[C@H](CC(=O)N3CCC(CC(=O)O)CC3)c3cccn3-c3ccc(Cl)cc32)c1OC | 4% | -11% | 28% | 49 nM | 9% | –
3.4 nM | COc1cccc([C@H]2O[C@H](CC(=O)N3CCC(C(=O)O)CC3)c3cccn3-c3ccc(Cl)cc32)c1OC | – | – | – | 170 nM | – | –
2.3 nM | COc1cccc([C@H]2O[C@H](CC(=O)N3CCC[C@H](C(=O)O)C3)c3cccn3-c3ccc(Cl)cc32)c1OC | – | – | – | 60 nM | – | –
4.3 nM | COc1cccc([C@H]2O[C@H](CC(=O)N3CCN(CC(=O)O)CC3)c3cccn3-c3ccc(Cl)cc32)c1OC | – | – | – | 150 nM | – | –
2.3 nM | COc1cccc([C@H]2O[C@H](CC(=O)NCC(=O)O)c3cccn3-c3ccc(Cl)cc32)c1OC | – | – | – | 94 nM | – | –
2.9 nM | COc1cccc([C@H]2O[C@H](CC(=O)NCCC(=O)O)c3cccn3-c3ccc(Cl)cc32)c1OC | – | – | – | 160 nM | – | –
4 nM | COc1cccc([C@H]2O[C@H](CC(=O)Nc3cccc(C(=O)O)c3)c3cccn3-c3ccc(Cl)cc32)c1OC | – | – | – | 150 nM | – | –
3.1 nM | COc1cccc([C@H]2O[C@H](CCC(=O)O)c3cccn3-c3ccc(Cl)cc32)c1OC | – | – | – | > 1000 nM | – | –
2.4 nM | COc1cccc([C@H]2O[C@H](CCC(=O)N3CCC(CC(=O)O)CC3)c3cccn3-c3ccc(Cl)cc32)c1OC | – | – | – | 93 nM | – | 35%
1.4 nM | COc1cccc([C@H]2O[C@H](CCC(=O)N3CCC[C@H](C(=O)O)C3)c3cccn3-c3ccc(Cl)cc32)c1OC | 9% | -21% | 21% | 70 nM | 23% | 53%
2.2 nM | COc1cccc([C@H]2O[C@H](CCC(=O)N3CC(C(=O)O)C3)c3cccn3-c3ccc(Cl)cc32)c1OC | – | – | – | 23 nM | – | 31%
7 nM | COc1cccc([C@H]2O[C@H](CCC(=O)N3CC(CC(=O)O)C3)c3cccn3-c3ccc(Cl)cc32)c1OC | – | – | – | 36 nM | – | 41%
0.8 nM | COc1cccc([C@H]2O[C@H](CCC(=O)N3CCC(OCC(=O)O)CC3)c3cccn3-c3ccc(Cl)cc32)c1OC | – | – | – | 7.2 nM | – | 18%
1.4 nM | COc1cccc([C@H]2O[C@H](CCC(=O)N3CCC(OCCC(=O)O)CC3)c3cccn3-c3ccc(Cl)cc32)c1OC | – | – | – | 35 nM | – | 23%
0.9 nM | COc1cccc([C@H]2O[C@H](CCC(=O)N3CCC(COCC(=O)O)CC3)c3cccn3-c3ccc(Cl)cc32)c1OC | – | – | – | 10 nM | – | 7%
1.6 nM | COc1cccc([C@H]2O[C@H](CCC(=O)N3CCOC(C(=O)O)C3)c3cccn3-c3ccc(Cl)cc32)c1OC (stereo partly drawn) | – | – | – | 9.7 nM | – | 13%
2.2 nM | COc1cccc([C@H]2O[C@H](CCC(=O)N3CCN(CC(=O)O)C(=O)C3)c3cccn3-c3ccc(Cl)cc32)c1OC | – | – | – | 11 nM | – | 1%
0.59 nM | COc1cccc([C@H]2O[C@H](CCn3cc(C(=O)O)nn3)c3cccn3-c3ccc(Cl)cc32)c1OC | – | – | – | 25 nM | – | 44%

IC50 [1] | SMILES | inhibition in vivo at 100 mg/kg [2] | inhibition in vivo at 100 mg/kg [3] | inhibition in vivo at 100 mg/kg [4] | IC50 [5] | inhibition in vivo at 100 mg/kg [6] | inhibition in vivo at 3 mg/kg [7]
0.51 nM | COc1cccc([C@H]2O[C@H](CCn3cc(CC(=O)O)nn3)c3cccn3-c3ccc(Cl)cc32)c1OC | 10% | -8% | 24% | 24 nM | 21% | 66%
0.81 nM | COc1cccc([C@H]2O[C@H](CCn3nncc3CC(=O)O)c3cccn3-c3ccc(Cl)cc32)c1OC | – | – | – | 41 nM | – | 50%
0.68 nM | COc1cccc([C@H]2O[C@H](CCn3cc(COCC(=O)O)nn3)c3cccn3-c3ccc(Cl)cc32)c1OC | – | – | – | 19 nM | – | 18%
0.69 nM | COc1cccc([C@H]2O[C@H](CCn3cc(COC(C)(C)C(=O)O)nn3)c3cccn3-c3ccc(Cl)cc32)c1OC | – | – | – | 7.3 nM | – | 36%
1.7 nM | CCC(CC)(OCc1cn(CC[C@H]2O[C@H](c3cccc(OC)c3OC)c3cc(Cl)ccc3-n3cccc32)nn1)C(=O)O | – | – | – | 14 nM | – | 45%
1.3 nM | COc1cccc([C@H]2O[C@H](CCn3ccc(CC(=O)O)n3)c3cccn3-c3ccc(Cl)cc32)c1OC | 27% | -10% | 16% | 58 nM | 52% | 64%
1.6 nM | COc1cccc([C@H]2O[C@H](CCn3nccc3CC(=O)O)c3cccn3-c3ccc(Cl)cc32)c1OC | – | – | – | 210 nM | – | 5%
2.1 nM | COc1cccc([C@H]2O[C@H](CCn3cc(C(=O)O)cn3)c3cccn3-c3ccc(Cl)cc32)c1OC | – | – | – | 54 nM | – | 56%
3.1 nM | COc1cccc([C@H]2O[C@H](CCn3cc(CC(=O)O)cn3)c3cccn3-c3ccc(Cl)cc32)c1OC | – | – | – | 62 nM | – | 34%
0.89 nM | COc1cccc([C@H]2O[C@H](CCn3nnc(C(=O)O)n3)c3cccn3-c3ccc(Cl)cc32)c1OC | – | – | – | 18 nM | – | 38%
1.1 nM | COc1cccc([C@H]2O[C@H](CCn3nnnc3CC(=O)O)c3cccn3-c3ccc(Cl)cc32)c1OC | – | – | – | 130 nM | – | –
0.85 nM | COc1cccc([C@H]2O[C@H](CCn3nnc(CCC(=O)O)n3)c3cccn3-c3ccc(Cl)cc32)c1OC | – | – | – | 70 nM | – | 64%
1.1 nM | COc1cccc([C@H]2O[C@H](CCn3nnc(C(C)(C)C(=O)O)n3)c3cccn3-c3ccc(Cl)cc32)c1OC | – | – | – | 58 nM | – | 44%
1.7 nM | COc1cccc([C@H]2O[C@H](CCn3nnc(C4(C(=O)O)CC4)n3)c3cccn3-c3ccc(Cl)cc32)c1OC | – | – | – | 52 nM | – | 53%
2.5 nM | COc1cccc([C@H]2O[C@H](CCn3nnc(COC(C)(C)C(=O)O)n3)c3cccn3-c3ccc(Cl)cc32)c1OC | – | – | – | 10 nM | – | 51%
220 nM | COC(=O)CC1OC(c2cccc(OC)c2OC)c2cc(Cl)ccc2-n2cccc21 (racemic) | – | – | – | – | – | –
3.3 nM | COc1cccc(C2OC(CC(=O)O)c3cccn3-c3ccc(Cl)cc32)c1OC (racemic) | – | – | – | 250 nM | – | –
2.7 nM | COc1cccc(C2OC(CC(=O)N3CCC(CC(=O)O)CC3)c3cccn3-c3ccc(Cl)cc32)c1OC (racemic) | – | – | – | 63 nM | – | –
1.6 nM | COc1cccc(C2OC(CC(=O)O)c3ccc(Cl)n3-c3ccc(Cl)cc32)c1OC (racemic) | – | – | – | 560 nM | – | –
540 nM | COc1cccc(C2OC(CC(=O)O)c3ccc(CN(C)C)n3-c3ccc(Cl)cc32)c1OC (racemic) | – | – | – | – | – | –
7.6 nM | COc1cccc(C2OC(CC(=O)O)c3ccc(CN4CCOCC4)n3-c3ccc(Cl)cc32)c1OC (racemic) | – | – | – | 160 nM | – | –
– | COc1cccc([C@H]2O[C@H](CC(=O)N3CCC(CC(=O)O)CC3)C(=O)N(CC(C)(C)COC(C)=O)c3ccc(Cl)cc32)c1OC [LAPAQUISTAT ACETATE] | 23% | 14% | 25% | – | 29% | –

— ChEMBL document CHEMBL2057169, “Discovery of novel tricyclic compounds as squalene synthase inhibitors” (Bioorg Med Chem, 2012)
